In ChEMBL document CHEMBL5543129, “Peptide Inhibitor Targeting the Extraterminal Domain in BRD4 Potently Suppresses Breast Cancer Both In Vitro and In Vivo” (J Med Chem, 2024):
Activity calls are given as the source filed them. The rule behind the calls is not given here. Square brackets hold non-standard residues; d marks the D form. Peptide text beside a SMILES is read from it. Hyp = O=C(O)[C@@H]1C[C@@H](O)CN1; Ahx = NCCCCCC(=O)O

Tests used:
[1] = test system: MCF7; assay: Antitumor activity against human MCF7 cells xenografted in BALB/c nude mouse assessed as reduction in tumor weight at 12.5 mg/kg, ip administered every 2 days in presence of 12.5 mg/kg JMJD6 inhibitor; assay type: functional, organism-based
Outline: (§1)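 Female BALB/c nude mice given 5 × 10^6 cells sc (MCF7 mice with E2 10^-2 M every 2 days), randomised at ~50 mm3. Peptide 12.5 mg/kg ip (saline) every 2 days, plus JQ1 50 mg/kg ip (DMSO/10% HPBCD 1:10) every 2 days or iJMJD6 12.5 mg/kg ip (DMSO/PBS 1:20). Caliper volume every 2 days; tumours weighed at the end.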

[2] = test system: MCF7; assay: Antiproliferative activity against human MCF7 cells at 10 uM incubated for 1 week in presence of fulvestrant by CellTiter 96 Aqueous One Solution based assay; assay type: functional, cell-based; settings: time 1.0 weeks
Outline: (§2)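 Cells seeded at 2 × 10^3/well and treated with peptide (10 μM) alone or combined with JQ1 (5 μM), iJMJD6 (10 μM) or ICI (2.5 μM), as the line states. Viability read by MTS reagent, 1 h at 37 °C, A490. Three biological repeats.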

[3] = Toxicity in BALB/c mouse xenografted with human MCF7 cells assessed as change in liver morphology at 12.5 mg/kg, ip administered every 2 days in presence of 50 mg/kg JQ1; assay type: organism-based; settings: in vivo, 48 h
[4] = test system: T47D; assay: Inhibition of cell migration in human T47D cells at 10 uM incubated for 24 hrs in presence of JMJD6 inhibitor by inverted microscopic analysis; assay type: functional, cell-based
Outline: (§3)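 Cells are seeded at 5 × 10^5/well and scratched at 80–90% confluence. They are kept in serum-free medium with peptide (10 μM); partner agents are JQ1 5 μM, iJMJD6 10 μM, or ICI 2.5 μM. Wound area is imaged by inverted microscope at 0 and 12 or 24 h. Wound closure % = (A0−A1)/A0 × 100. Three biological repeats.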

[5] = test system: T47D; assay: Inhibition of colony formation in human T47D cells at 10 uM incubated for 2 weeks by crystal violet staining based assay; assay type: functional, cell-based
Outline: (§4)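 Cells are seeded at 1 × 10^3/well and treated with peptide (10 μM) for 2 weeks, alone or with JQ1 5 μM, iJMJD6 10 μM, ICI 2.5 μM, or tamoxifen 3 μM (tamoxifen-resistant lines). Colonies are stained with crystal violet, dissolved in 10% acetic acid, and read at 590 nm. Three biological repeats.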

[6] = test system: T47D; assay: Inhibition of cell migration in human T47D cells at 10 uM incubated for 24 hrs in presence of fulvestrant by inverted microscopic analysis; assay type: functional, cell-based; outline: as §3
[7] = Downregulation of N-myc protein expression in BALB/c mouse tumor xenografted with human MCF7 cells assessed as fold change in remaining N-myc level at 25 mg/kg, ip administered every 2 days by immunoblotting analysis; assay type: functional
Outline: (§5)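 Tumours taken from xenograft mice dosed with peptide at 25 mg/kg ip every 2 days. […] Three repeats.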

[8] = Downregulation of JMJD6 protein expression in BALB/c mouse tumor xenografted with human MCF7 cells assessed as fold change in remaining JMJD6 level at 25 mg/kg, ip administered every 2 days by immunoblotting analysis; assay type: functional; outline: as §5
[9] = Toxicity in BALB/c mouse xenografted with human MCF7 cells assessed as change in kidney weight at 12.5 mg/kg, ip administered every 2 days in presence of 50 mg/kg JQ1; assay type: organism-based; settings: in vivo, 48 h
[10] = Toxicity in BALB/c mouse xenografted with human MDA-MB-231 cells assessed as change in spleen morphology at 12.5 mg/kg, ip administered every 2 days in presence of 50 mg/kg JQ1; assay type: organism-based; settings: in vivo, 48 h
Outline: (§6)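 Female BALB/c nude mice (4–6 weeks) carried sc MDA-MB-231 xenografts (5 × 10^6 cells) and were randomized at about 50 mm3. Peptide (12.5 mg/kg ip in saline) and JQ1 (50 mg/kg ip, DMSO/10% HPBCD 1:10) were given every 2 days, alone or combined. Body weight was recorded, and heart, liver, spleen, lung and kidney morphology and weight were assessed.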

[11] = test system: BT-549; assay: Inhibition of colony formation in human BT-549 cells at 10 uM incubated for 2 weeks by crystal violet staining based assay; assay type: functional, cell-based; outline: as §4
[12] = test system: MDA-MB-231; assay: Antitumor activity against human MDA-MB-231 cells xenografted in BALB/c nude mouse assessed as reduction in tumor weight at 12.5 mg/kg, ip administered every 2 days in presence of 50 mg/kg JQ1; assay type: functional, organism-based; outline: as §1
[13] = test system: MCF7; assay: Antiproliferative activity against human MCF7 cells at 10 uM incubated for 1 week in presence of JMJD6 inhibitor by CellTiter 96 Aqueous One Solution based assay; assay type: functional, cell-based; settings: time 1.0 weeks; outline: as §2
[14] = Downregulation of c-Myc protein expression in BALB/c mouse tumor xenografted with human MDA-MB-231 cells assessed as fold change in remaining c-Myc level at 25 mg/kg, ip administered every 2 days by immunoblotting analysis; assay type: functional
Outline: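 Female BALB/c nude mice (4–6 weeks) carry subcutaneous MCF7 or MDA-MB-231 grafts (5 × 10^6 cells). MCF7 mice are brushed with E2 (10–2 M) every 2 days. Dosing starts at ~50 mm3: peptide in normal saline, ip every 2 days. Tumour lysates are immunoblotted with β-actin as loading control; repeated three times.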

[15] = Toxicity in BALB/c mouse xenografted with human MDA-MB-231 cells assessed as change in heart weight at 12.5 mg/kg, ip administered every 2 days in presence of 50 mg/kg JQ1; assay type: organism-based; settings: in vivo, 48 h; outline: as §6
[16] = Toxicity in BALB/c mouse xenografted with human MCF7 cells assessed as change in spleen weight at 12.5 mg/kg, ip administered every 2 days in presence of 50 mg/kg JQ1; assay type: organism-based; settings: in vivo, 48 h
[17] = Downregulation of […] protein expression in human MDA-MB-231 cells assessed as fold change in […] at 10 uM incubated for 24 hrs by immunoblotting analysis (reference value: 1); assay type: functional
Outline: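 Cells treated with peptide (10 μM) for 24 h. Lysates in Tris/NaCl/EDTA/1% Triton X-100, run on 10% SDS-PAGE and immunoblotted with ECL detection. β-actin as loading control. Three repeats, quantified against untreated cells.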

[18] = test system: MDA-MB-231; assay: Antiproliferative activity against human MDA-MB-231 cells at 10 uM incubated for 1 week in presence of 5 uM JQ1 by CellTiter 96 Aqueous One Solution based assay; assay type: functional, cell-based; settings: time 1.0 weeks; outline: as §2
[19] = test system: Mus musculus; assay: Downregulation of BRD4 mRNA expression in BALB/c mouse tumor xenografted with human MCF7 cells at 25 mg/kg, ip administered every 2 days by RT-qPCR analysis; assay type: functional, organism-based
[20] = test system: T47D; assay: Antiproliferative activity against human T47D cells at 10 uM incubated for 1 week in presence of JMJD6 inhibitor by CellTiter 96 Aqueous One Solution based assay; assay type: functional, cell-based; settings: time 1.0 weeks
[21] = test system: MDA-MB-231; assay: Inhibition of colony formation in human MDA-MB-231 cells at 10 uM incubated for 2 weeks in presence of JMJD6 inhibitor by crystal violet staining based assay; assay type: functional, cell-based; outline: as §4
[22] = test system: MCF7; assay: Antitumor activity against human MCF7 cells xenografted in BALB/c nude mouse assessed as reduction in tumor volume at 12.5 mg/kg, ip administered every 2 days in presence of 12.5 mg/kg JMJD6 inhibitor; assay type: functional, organism-based; outline: as §1

Molecule | Activity [1] | Activity [2] | Activity [3] | inhibition [4] | inhibition [5] | inhibition [6] | fold change (FC) [7] | fold change (FC) [8] | Activity [9] | Activity [10] | inhibition [11] | Activity [12] | Activity [13] | fold change (FC) [14] | Activity [15] | Activity [16] | fold change (FC) [17] | Activity [18] | Activity [19] | Activity [20] | other results
CC[C@H](C)[C@H](NC(=O)[C@H](Cc1ccc(O)cc1)NC(=O)[C@@H]1C[C@@H](O)CN1C(=O)[C@H](C)NC(=O)[C@@H](NC(=O)CCCCCNC(=O)[C@H](CCC(=O)O)NC(=O)CNC(=O)[C@H](CS)NC(=O)[C@H](CCCCN)NC(=O)[C@H](Cc1ccccc1)NC(=O)[C@H](CCCCN)NC(=O)[C@H](CCC(N)=O)NC(=O)[C@H](CC(N)=O)NC(=O)[C@H](CCCNC(=N)N)NC(=O)[C@H](CCCNC(=N)N)NC(=O)[C@H](CCCNC(=N)N)NC(=O)[C@H](CCCNC(=N)N)NC(=O)[C@H](CCC(N)=O)NC(=O)[C@H](CCCNC(=N)N)NC(=O)[C@H](CCCNC(=N)N)NC(=O)[C@H](CCCCN)NC(=O)[C@H](CCCCN)NC(=O)[C@H](CCCNC(=N)N)NC(=O)CNC(=O)[C@@H](N)Cc1ccc(O)cc1)[C@@H](C)CC)C(=O)O (H-YGRKKRRQRRRRNQKFKCGE[Ahx]IA[Hyp]YI-OH) | Active | Active | Non-Toxic | Active | Active | Active | 0.43 | 0.4 | Non-Toxic | Non-Toxic | Active | Active | Active | 0.44 | Non-Toxic | Non-Toxic | 0.68 | Active | inactive | Active | inhibition [21]: Active; Activity [22]: Active
H-YGRKKRRQRRRRNQKFKCGE-OH | Active | Active | Non-Toxic | Active | Active | Active | 0.38 | 0.71 | Non-Toxic | Non-Toxic | Active | Active | Active | 0.22 | Non-Toxic | Non-Toxic | 0.72 | Active | inactive | Active | inhibition [21]: Active; Activity [22]: Active
